Only some compounds are listed: those with a hit (about 2.9% of all), similar ones and a draw of the others.
FAS-TE inh: blocks the thioesterase domain of human fatty acid synthase. hit rate 0.67% among 360,000. inhibition, % at 15 µM. recombinant FAS-TE, OMFH fluorogenic substrate, fluorescence endpoint. P49327. AID 602261;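 active = compounds whose normalised, plate-corrected inhibition of enzyme fluorescence in the single-dose primary screen is 50% or more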
ADAM10 inh: ADAM10 inhibition, QFRET primary screen; recombinant ADAM10, EDANS/DABCYL FRET peptide cleavage, 3 h; O14672; AID 720582; inhibition, % at 7 µM; hit rate 0.62% among 370,000;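 active = inhibition above a per-campaign cutoff equal to the mean of compounds falling between control-based bounds plus 3 SD, cut at about 20% in these data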
CaV13 FRET inh: Disruptors of the CACNA1D IQ motif to Ca2+-dependent inactivation inhibitor domain association, primary screening, Förster resonance energy transfer in intact living …. hit rate 0.098% among 340,000. HEK cells, CFP/YFP FRET ICDI-IQ, plate reader, 10 min; percent FRET-ratio fall versus neutral wells. inhibition, % at 12.3 µM;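 active = mean replicate inhibition of at least 30% and at least 1% of replicates passing that level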
NRP1-CendR mod: NRP-1/CendR interaction modulation; inhibition, % at 25 µM; hit rate 0.85% among 360,000; FAM-RPARPAR peptide binding to NRP-1, fluorescence polarization; O14786;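 active = inhibition or corrected inhibition above about 18%, plus a signal ratio from 0.5 to 1.5, limit read from the data, passing the limit was not always enough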
ADAM17 inh: inhibitors of human ADAM17; inhibition, % at 6.95 µM; hit rate 0.83% among 370,000; recombinant ADAM17, EDANS/DABCYL FRET peptide cleavage;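 active = inhibition above the mean of compounds lying between control limits plus 3 SD, set per campaign, cut at about 8.5% in these data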
Arr AP2 block: inhibitors of human beta-arrestin and AP2 interaction | FITC-arrestin peptide / GST-AP2 beads, flow cytometry; AP2 beta2 appendage carries R879A mutation | hit rate 0.31% among 340,000 | inhibition, % at 10 µM;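 active = inhibition above a set limit, near 3 SD of compounds lacking own fluorescence, cut at about 54% in these data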
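Material – GST-tagged AP2 beta2-adaptin appendage (R879A) on 4 µm glutathione beads · Probe or stimulus – fluorescein-tagged arrestin peptide at 50 nM final · Timing – 12 min plus 1 h, RT · Detection – bead flow cytometry, FITC channel · Read-out basis – inhibition as reduced fluorescein signal on beads, percent · Medium – PBS plus Tween 20 (0.05%) and BSA (0.1%)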
Arr AP2 CP1: blocks beta-arrestin peptide binding to human AP2 | hit rate 2% among 1,300 | GST-AP2 beads, FITC arrestin peptide binding, flow cytometry; GST-fused beta2-adaptin appendage, R879A mutant | inhibition, % at 10 µM | shares compounds with Arr AP2 block;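 active = inhibition above a set limit, roughly 3 SD of non-fluorescent compound noise, cut at about 38% in these data; inactive = inhibition at or below that limit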;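 note: loss of bead fluorescence from 50 nM FITC arrestin peptide bound to appendage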
GST-FITC bead: disrupts GST binding to glutathione beads, arrestin-AP2 artifact | shares compounds with Arr AP2 block | GST-fluorescein binding to GSH beads, fluorescence, counter-screen | inhibition, % at 10 µM | hit rate 2% among 1,300 | AID 588338;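 active = inhibition above 50%, about 3 SD of the inhibition seen with non-fluorescent compounds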;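 note: fluorescein maleimide labelled GST captured on 4 micron glutathione beads; higher means more loss of bead fluorescence from quenching or blocked binding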
Hits are given with their value; i = inactive; nt = no result shown.

SMILES | FAS-TE inh | ADAM10 inh | CaV13 FRET inh | NRP1-CendR mod | ADAM17 inh | Arr AP2 block | Arr AP2 CP1 | GST-FITC bead
Cc1cc(C(=O)OCC(=O)NCCc2ccccc2)c2ccccc2n1 | i | i | i | i | i | 54 | i | i
N#C/C(=C/c1cn(-c2ccccc2)nc1-c1cccc(S(=O)(=O)N2CCOCC2)c1)C(=O)NCc1ccco1 | i | i | i | i | i | 99.1 | i | i
O=C(O)[C@@H]1C[C@@H](O)CN1 | nt | i | i | nt | i | nt | nt | nt
COc1ccc(C(=O)N/N=C\c2coc3ccc(Cl)cc3c2=O)cc1 | i | i | i | i | i | i | nt | nt
CC(C)Cn1c(N)c(C(=O)COC(=O)c2ccccc2Cl)c(=O)n(C)c1=O | i | i | i | i | i | i | i | i
CN(C)S(=O)(=O)c1ccc(C(=O)Nc2nc(-c3ccccc3)c(C(=O)c3ccccc3)s2)cc1 | i | i | i | i | i | i | nt | nt
CC(C)Cn1c(N)c(C(=O)COC(=O)c2ccccc2F)c(=O)n(C)c1=O | i | i | i | i | i | i | i | i
COc1cc(Cl)c(C)cc1NC(=O)COC(=O)c1ccc(CN2CCCC2=O)cc1 | i | i | i | i | i | 65 | i | i
COc1ccc(NC(=O)c2ccc(S(=O)(=O)C(F)F)cc2)c(OC)c1 | i | i | i | i | i | 60 | i | i
CCOC(=O)[C@@]12CCCC3=C1N(CCC3)C(=O)[C@H]2CC(=O)NCc1cccc(C(F)(F)F)c1 | nt | i | nt | nt | i | nt | nt | nt
CCN(CC)Cc1c(O)c(Cl)cc2c(C)c(C)c(=O)oc12 | i | i | nt | i | i | i | nt | nt
O=C(CNC(=O)c1ccccc1Br)NCC(c1ccco1)N1CCCCC1 (stereo not given) | i | i | i | i | i | 66 | i | i
COc1cccc(/C=N/NC(=O)COc2cccc3cccnc23)c1O | i | i | i | i | i | 60 | i | i
C=CCN1C(=O)/C(=C/c2ccc(-c3ccc(F)cc3)o2)SC1=S | i | i | i | i | i | 67 | i | i
COc1ccc(-n2c(SCC(=O)Nc3ccc(S(=O)(=O)Nc4nccs4)cc3)nnc2-c2ccccc2)cc1 | nt | i | nt | nt | i | nt | nt | nt
COc1ccc(C2CC(O)(c3ccccc3)Oc3cc(OC)cc(OC)c32)cc1 (stereo not given) | i | i | i | i | i | i | nt | nt
CC(O)(c1ccc(F)c(F)c1)c1nc(-c2cccc(C(=O)O)c2)cs1 (stereo not given) | i | i | i | i | i | nt | nt | nt
CCOc1ccc(/C=C/C(=O)NCCc2ccc(OC)c(OC)c2)cc1 | i | i | i | i | i | 57 | i | i
COc1ccc(N2C(=O)CSC2c2ccc3c(c2)OCO3)cc1 (stereo not given) | i | i | i | i | i | 61 | i | i
O=C1NC[C@H](c2ccccc2)OC(=O)[C@H](Cc2ccc(F)cc2)C/C=C\C[C@@H]1CC(=O)N(CCO)Cc1ccccc1 | i | i | i | i | i | i | nt | nt
Cc1ccc(CNC(=O)CS(=O)(=O)c2cn(CC(=O)N3CCOCC3)c3ccccc23)cc1 | i | i | i | i | i | 60 | i | i
NS(=O)(=O)c1ccc(NC(=O)C2C3C=CC(C3)C2C(=O)O)cc1 (stereo not given) | i | i | i | i | i | 58 | i | i
COC(=O)C1=C(C)N(Cc2cccc(C(F)(F)F)c2)C(=NCc2cccc(C(F)(F)F)c2)NC1c1ccc(Cl)cc1 (stereo not given) | nt | i | i | nt | i | nt | nt | nt
Cc1ccc(Cl)cc1NC(=O)COC(=O)c1ccc(CN2CCCC2=O)cc1 | i | i | i | i | i | i | nt | nt
O=C(CSc1nc2ccccc2c(=O)n1Cc1ccc(F)cc1)NCc1cccs1 | i | i | i | i | i | 87 | i | 181
SMILES | FAS-TE inh | ADAM10 inh | CaV13 FRET inh | NRP1-CendR mod | ADAM17 inh | Arr AP2 block | Arr AP2 CP1 | GST-FITC bead
Cc1cc(C)cc(NC(=O)C(=O)NCC2CCCN2S(=O)(=O)c2cccs2)c1 (stereo not given) | i | i | i | i | i | 69 | i | i
COC(=O)[C@@]1(Cc2ccc(OC)cc2)[C@H]2c3cc(C(=O)N4CCCC4)n(Cc4ccc(OC)c(OC)c4)c3C[C@H]2CN1C(=O)c1ccccc1 | nt | i | i | nt | i | nt | nt | nt
CC(=O)N1CCN(c2ccc(NC(=O)c3ccc(OCc4ccccc4)cc3)cc2)CC1 | i | i | i | i | i | 100 | i | i
COC(=O)c1cc(C(=O)OCC(=O)NC2CCS(=O)(=O)C2)cc([N+](=O)[O-])c1 (stereo not given) | i | i | i | i | i | i | nt | nt
CCCCCOc1ccc(NC(=O)C2OC3OC(C)(C)OC3C3OC(C)(C)OC23)cc1 (stereo not given) | i | i | i | i | i | 107 | i | i
CN(CCOC(=O)CSc1ccccc1)C1CN(Cc2cn(Cc3ccccc3F)nn2)S(=O)(=O)C1 (stereo not given) | nt | i | nt | nt | i | nt | nt | nt
CCOc1ncccc1C(=O)Nc1cccc(S(=O)(=O)N2CCOCC2)c1 | i | i | i | i | i | i | i | i
CCOC(=O)CN1C(=O)NC2NC(=O)NC21 (stereo not given) | i | i | i | i | i | 79 | i | i
Oc1c(CN2CCOCC2)cc(COCc2ccccc2)c2cccnc12 | i | i | i | i | i | i | nt | nt
COC1OC2COC(c3ccccc3)OC2C(NC(C)=O)C1OC(C)=O (stereo not given) | i | i | i | i | i | nt | nt | nt
Cc1ccc(S(=O)(=O)N(C)CC(=O)O/N=C(\N)c2ccccn2)cc1 | i | i | i | i | i | 97.3 | i | i
CCNC(=O)C1(C)CCCN1C(=O)c1c(F)cccc1F (stereo not given) | i | i | i | i | i | nt | nt | nt
Cc1ccc(CN2C(=O)CCC2C(=O)NCCN2CCN(c3cccc(Cl)c3)CC2)cc1 (stereo not given) | i | i | i | i | i | i | i | i
CCOc1ncccc1C(=O)Nc1ccc(OC)c(S(=O)(=O)N2CCCCC2)c1 | i | i | i | i | i | i | i | i
CC(=O)Nc1ccc(C(=O)COC(=O)c2cc(C)oc2C)c(F)c1 | i | i | i | i | i | 72 | i | i
COCCN(C(=O)COC(=O)/C(=C/c1ccccc1)NC(C)=O)c1c(N)n(Cc2ccccc2)c(=O)[nH]c1=O | i | i | i | i | i | 59 | i | i
Cc1cccc(NC(=S)N(Cc2ccc(Cl)cc2)Cc2ccc(C(=O)O)cc2)c1 | i | i | i | i | i | 56 | i | i
CCCCCCCCN1C(=O)[C@@H](CC(=O)NCc2cccs2)C[C@@]2(C(=O)OC)C1=C[C@H](C1CCCC1)O[C@@H]2C | nt | i | i | nt | i | nt | nt | nt
O=C(Nc1ccccc1N1CCOCC1)c1ccc([N+](=O)[O-])s1 | i | i | i | i | i | i | nt | nt
CCn1nc(NC(=O)CC(C)C)c2cc3cccc(C)c3nc21 | i | i | i | i | i | 54.9 | i | i
C/C(=C1/SC(N2CCCC2)=NC1=O)c1ccc(Br)cc1 | i | i | nt | i | i | 79 | i | i

Source: PubChem
